≈ marks a conversion by molar mass, not a printed value.
Tests used:
Assay type in all cases: functional
Enterococcus faecium = experiment: In vitro minimum inhibitory concentration against Enterococcus faecium ATCC 8043 using brain-heart infusion agar
In short: (§1)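 Overnight cultures were grown in BHI broth at 36 °C. Twofold dilutions of a 2000 µg/mL stock were made in BHI agar, giving 200–0.005 µg/mL. Plates received about 10^4 organisms and were incubated for 18 h at 36 °C. MIC was the lowest concentration with no visible growth on the plate.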

[1] = system: Staphylococcus epidermidis; experiment: In vitro minimum inhibitory concentration against Staphylococcus epidermidis 3159 using brain-heart infusion agar; in short: as §1
Pseudomonas aeruginosa [2] = experiment: In vitro minimum inhibitory concentration against Pseudomonas aeruginosa A5007 using brain-heart infusion agar; in short: as §1
Escherichia coli = experiment: In vitro minimum inhibitory concentration against Escherichia coli Juhl using brain-heart infusion agar; in short: as §1
Streptococcus equinus = experiment: In vitro minimum inhibitory concentration against Streptococcus bovis A5169 using brain-heart infusion agar; in short: as §1
Staphylococcus aureus [3] = experiment: In vitro minimum inhibitory concentration against Staphylococcus aureus A 5177 using brain-heart infusion agar; in short: as §1
Staphylococcus aureus [4] = experiment: In vitro minimum inhibitory concentration against Staphylococcus aureus ATCC 6538P using brain-heart infusion agar; in short: as §1
Streptococcus pyogenes = experiment: In vitro minimum inhibitory concentration against Streptococcus pyogenes 930 using brain-heart infusion agar; in short: as §1
Staphylococcus aureus [5] = experiment: In vitro minimum inhibitory concentration against Staphylococcus aureus CMX 553 using brain-heart infusion agar; in short: as §1
Acinetobacter = experiment: In vitro minimum inhibitory concentration against Acinetobacter CMX 669 using brain-heart infusion agar; in short: as §1
Pseudomonas aeruginosa [6] = experiment: In vitro minimum inhibitory concentration against Pseudomonas aeruginosa K799 / WT using brain-heart infusion agar; in short: as §1
Streptococcus agalactiae = experiment: In vitro minimum inhibitory concentration against Streptococcus agalactiae CMX 508 using brain-heart infusion agar; in short: as §1
Klebsiella pneumoniae [7] = experiment: In vitro minimum inhibitory concentration against Klebsiella pneumoniae 8045 using brain-heart infusion agar; in short: as §1
Klebsiella aerogenes = experiment: In vitro minimum inhibitory concentration against Enterobacter aerogenes ATCC 13048 using brain-heart infusion agar; in short: as §1
Staphylococcus aureus [8] = experiment: In vitro minimum inhibitory concentration against Staphylococcus aureus NCTC 10649 using brain-heart infusion agar; in short: as §1
Staphylococcus aureus [9] = experiment: In vivo antibacterial activity against Staphylococcus aureus NCTC 10649 infected mouse by subcutaneous administration; details: sc
In short: (§2)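 Compound was given in water or in dilute NaOH diluted with water, orally or subcutaneously. The dose was split equally between 1 and 5 h post-infection. Groups were 10 mice at ≥3 dose levels. ED50 was calculated from day-6 cumulative mortality by the trimmed Logit method.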

Staphylococcus aureus [10] = experiment: In vivo antibacterial activity against Staphylococcus aureus NCTC 10649 infected mouse by oral administration; in short: as §2
Klebsiella pneumoniae [11] = experiment: In vitro minimum inhibitory concentration brain-heart infusion agar; in short: as §1
Pseudomonas aeruginosa [12] = experiment: Not Plasmodium species

SMILES | MIC (Enterococcus faecium) [µg/mL] | MIC [1] [µg/mL] | MIC (Pseudomonas aeruginosa [2]) [µg/mL] | MIC (Escherichia coli) [µg/mL] | MIC (Streptococcus equinus) [µg/mL] | MIC (Staphylococcus aureus [3]) [µg/mL] | MIC (Staphylococcus aureus [4]) [µg/mL] | MIC (Streptococcus pyogenes) [µg/mL] | MIC (Staphylococcus aureus [5]) [µg/mL] | MIC (Acinetobacter) [µg/mL] | MIC (Pseudomonas aeruginosa [6]) [µg/mL] | MIC (Streptococcus agalactiae) [µg/mL] | MIC (Klebsiella pneumoniae [7]) [µg/mL] | MIC (Klebsiella aerogenes) [µg/mL] | MIC (Staphylococcus aureus [8]) [µg/mL] | ED50 (Staphylococcus aureus [9]) [mg/kg] | ED50 (Staphylococcus aureus [10]) [mg/kg] | MIC (Klebsiella pneumoniae [11]) [µg/mL] | MIC (Pseudomonas aeruginosa [12]) [µg/mL]
NC1CCN(c2nc3c(cc2F)c(=O)c(C(=O)O)cn3C2CC2)C1 (stereo not given) | 0.39 (≈ 1.17 µM) | 0.1 (≈ 0.301 µM) | 0.1 (≈ 0.301 µM) | 0.01 (≈ 0.0301 µM) | 0.78 (≈ 2.35 µM) | 0.2 (≈ 0.602 µM) | 0.1 (≈ 0.301 µM) | 0.39 (≈ 1.17 µM) | 0.1 (≈ 0.301 µM) | 0.1 (≈ 0.301 µM) | 0.1 (≈ 0.301 µM) | 0.39 (≈ 1.17 µM) | 0.01 (≈ 0.0301 µM) | 0.02 (≈ 0.0602 µM) | – | – | – | – | –
O=C1CCN(c2cc3c(cc2F)c(=O)c(C(=O)O)cn3C2CC2)C1 | > 100 | 3.1 (≈ 9.38 µM) | > 100 | 6.2 (≈ 18.8 µM) | > 100 | 3.1 (≈ 9.38 µM) | 1.56 (≈ 4.72 µM) | > 100 | 3.1 (≈ 9.38 µM) | 50 (≈ 151 µM) | > 100 | 100 (≈ 303 µM) | 6.2 (≈ 18.8 µM) | 12.5 (≈ 37.8 µM) | 1.56 (≈ 4.72 µM) | – | – | – | –
O=C1CCN(c2nc3c(cc2F)c(=O)c(C(=O)O)cn3-c2ccc(F)cc2F)CC1 | 1.56 (≈ 3.74 µM) | 0.2 (≈ 0.479 µM) | 12.5 (≈ 30 µM) | 0.39 (≈ 0.934 µM) | 3.1 (≈ 7.43 µM) | 0.1 (≈ 0.24 µM) | 0.05 (≈ 0.12 µM) | 1.56 (≈ 3.74 µM) | 0.1 (≈ 0.24 µM) | 1.56 (≈ 3.74 µM) | 3.1 (≈ 7.43 µM) | 1.56 (≈ 3.74 µM) | 0.39 (≈ 0.934 µM) | 3.1 (≈ 7.43 µM) | 0.1 (≈ 0.24 µM) | – | – | – | –
O=C(O)c1cn(-c2ccc(F)cc2F)c2nc(N3CCC(=NO)CC3)c(F)cc2c1=O | 1.56 (≈ 3.61 µM) | 0.2 (≈ 0.463 µM) | 12.5 (≈ 28.9 µM) | 0.78 (≈ 1.8 µM) | 3.1 (≈ 7.17 µM) | 0.1 (≈ 0.231 µM) | 0.05 (≈ 0.116 µM) | 1.56 (≈ 3.61 µM) | 0.2 (≈ 0.463 µM) | 3.1 (≈ 7.17 µM) | 6.2 (≈ 14.3 µM) | 0.78 (≈ 1.8 µM) | 0.78 (≈ 1.8 µM) | 3.1 (≈ 7.17 µM) | 0.1 (≈ 0.231 µM) | > 2 | > 8 | – | –
O=C(O)c1cn(C2CC2)c2c(F)c(N3CC/C(=N\O)C3)c(F)cc2c1=O | 0.1 (≈ 0.275 µM) | 0.02 (≈ 0.055 µM) | 0.78 (≈ 2.15 µM) | 0.02 (≈ 0.055 µM) | 0.2 (≈ 0.55 µM) | 0.01 (≈ 0.0275 µM) | < 0.005 | 0.1 (≈ 0.275 µM) | 0.02 (≈ 0.055 µM) | 0.2 (≈ 0.55 µM) | 0.78 (≈ 2.15 µM) | 0.1 (≈ 0.275 µM) | 0.05 (≈ 0.138 µM) | 0.39 (≈ 1.07 µM) | 0.01 (≈ 0.0275 µM) | 1.5 | 3 | – | –
O=C1CCN(c2c(F)cc3c(=O)c(C(=O)O)cn(C4CC4)c3c2F)C1 | 6.2 (≈ 17.8 µM) | 1.56 (≈ 4.48 µM) | 50 (≈ 144 µM) | 0.39 (≈ 1.12 µM) | 50 (≈ 144 µM) | 0.78 (≈ 2.24 µM) | 0.78 (≈ 2.24 µM) | 25 (≈ 71.8 µM) | 0.39 (≈ 1.12 µM) | 3.1 (≈ 8.9 µM) | 50 (≈ 144 µM) | 12.5 (≈ 35.9 µM) | 0.39 (≈ 1.12 µM) | 1.56 (≈ 4.48 µM) | 0.39 (≈ 1.12 µM) | – | – | – | –
O=C(O)c1cn(C2CC2)c2nc(N3CC/C(=N\O)C3)c(F)cc2c1=O | 0.39 (≈ 1.13 µM) | 0.05 (≈ 0.144 µM) | > 100 | 0.02 (≈ 0.0578 µM) | 0.78 (≈ 2.25 µM) | 0.05 (≈ 0.144 µM) | 0.02 (≈ 0.0578 µM) | 0.39 (≈ 1.13 µM) | 0.05 (≈ 0.144 µM) | 0.2 (≈ 0.578 µM) | – | 0.2 (≈ 0.578 µM) | – | 0.2 (≈ 0.578 µM) | 0.05 (≈ 0.144 µM) | – | – | 0.05 (≈ 0.144 µM) | 0.78 (≈ 2.25 µM)
O=C(O)c1cn(C2CC2)c2c(F)c(N3CCC(=NO)CC3)c(F)cc2c1=O | 0.2 (≈ 0.53 µM) | 0.02 (≈ 0.053 µM) | 3.1 (≈ 8.22 µM) | 0.2 (≈ 0.53 µM) | 0.39 (≈ 1.03 µM) | 0.02 (≈ 0.053 µM) | 0.01 (≈ 0.0265 µM) | 0.1 (≈ 0.265 µM) | 0.05 (≈ 0.133 µM) | 0.39 (≈ 1.03 µM) | 1.56 (≈ 4.13 µM) | 0.2 (≈ 0.53 µM) | 0.1 (≈ 0.265 µM) | 0.39 (≈ 1.03 µM) | 0.02 (≈ 0.053 µM) | 6.7 | 3 | – | –
O=C1CCN(c2cc3c(cc2F)c(=O)c(C(=O)O)cn3-c2ccc(F)cc2F)C1 | 25 (≈ 62.1 µM) | 1.56 (≈ 3.88 µM) | > 100 | 12.5 (≈ 31.1 µM) | > 100 | 1.56 (≈ 3.88 µM) | 0.39 (≈ 0.969 µM) | 25 (≈ 62.1 µM) | 1.56 (≈ 3.88 µM) | 12.5 (≈ 31.1 µM) | 50 (≈ 124 µM) | 12.5 (≈ 31.1 µM) | 6.2 (≈ 15.4 µM) | 12.5 (≈ 31.1 µM) | 0.39 (≈ 0.969 µM) | – | – | – | –

Source: ChEMBL document CHEMBL1125434, “Preparation and in vitro and in vivo evaluation of quinolones with selective activity against gram-positive organisms” (1992)
